# Results published in ChEMBL document CHEMBL1137852, “Novel fluoro- and hydroxyl-containing jasmonate derivatives as highly efficient elicitors in suspension cultures of Taxus chinensis” (2004).
# Key:
# Assay type in all cases: functional
# [1] = Eliciting activity on Tc (taxuyunnanine C) content in cell cultures of Taxus chinensis
# Outline: (§1)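 T. chinensis suspension cells grown in 50 mL medium in 250-mL flasks. Elicitor added on day 7 after inoculation in ethanol (1 µL per mL medium); controls received an equal volume of ethanol. Tc measured by reverse-phase HPLC and expressed as mg per g dry cells; maximum content within 21 days reported. Triplicate cultures, mean ± S.D.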
# [2] = Eliciting activity on Tc (taxuyunnanine C) production in cell cultures of Taxus chinensis
# Outline: (§2)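 T. chinensis suspension cells grown in 50 mL medium in 250-mL flasks. Elicitor added on day 7 post-inoculation in ethanol (1 µL per mL medium); controls received an equal volume of ethanol. Tc quantified by reverse-phase HPLC; maximum volumetric production (mg/L) within 21 days reported. Triplicate cultures, mean ± S.D.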
# [3] = Effect on Tc (taxuyunnanine C) production in cell cultures of Taxus chinensis at a concentration of 100 uM; outline: as §2
# [4] = Effect on Tc (taxuyunnanine C) production in cell cultures of Taxus chinensis at a concentration of 10 uM; outline: as §2
# [5] = Effect on Tc (taxuyunnanine C) production in cell cultures of Taxus chinensis at a concentration of 500 uM; outline: as §2
# [6] = Effect on Tc (taxuyunnanine C) content in cell cultures of Taxus chinensis at a concentration of 1 uM; outline: as §1
# [7] = Effect on Tc (taxuyunnanine C) production in cell cultures of Taxus chinensis at a concentration of 0 uM; outline: as §2
# [8] = Effect on Tc (taxuyunnanine C) production in cell cultures of Taxus chinensis; outline: as §2
# [9] = Effect on Tc (taxuyunnanine C) production in cell cultures of Taxus chinensis at a concentration of 1 uM; outline: as §2
# [10] = Effect on Tc (taxuyunnanine C) content in cell cultures of Taxus chinensis at a concentration of 0 uM; outline: as §1
# [11] = Effect on Tc (taxuyunnanine C) content in cell cultures of Taxus chinensis; outline: as §1
# [12] = Effect on Tc (taxuyunnanine C) content in cell cultures of Taxus chinensis at a concentration of 100 uM; outline: as §1
# [13] = Effect on Tc (taxuyunnanine C) content in cell cultures of Taxus chinensis at a concentration of 10 uM; outline: as §1
# [14] = Effect on Tc (taxuyunnanine C) content in cell cultures of Taxus chinensis at a concentration of 500 uM; outline: as §1
SMILES,Activity [1],Activity [2],also measured
CC/C=C/CC1C(=O)CCC1CC(=O)OCCO (centres undefined),38.1 mg/g DW,464 mg/L,
CC/C=C/CC1C(=O)CCC1CC(=O)OC (centres undefined),29.2 mg/g DW,386 mg/L,
CC/C=C/CC1C(=O)CCC1CC(=O)OCCOCCO (centres undefined),31.4 mg/g DW,417 mg/L,
CC/C=C/CC1C(=O)CCC1CC(=O)OCC(F)(F)C(F)(F)F (centres undefined),38.22 mg/g DW,480.5 mg/L,
CC/C=C/CC1C(=O)CCC1CC(=O)OCCC (centres undefined),27.9 mg/g DW,357 mg/L,
CC/C=C/CC1C(=O)CCC1CC(=O)OCC(F)(F)F (centres undefined),34.94 mg/g DW,440.3 mg/L,
CC/C=C/CC1C(=O)CCC1CC(=O)OCC(O)CO (centres undefined),,,Activity [3]: 544 mg/L; Activity [4]: 358 mg/L; Activity [5]: 522 mg/L; Activity [6]: 11.6 mg/g DW; Activity [7]: 128 mg/L; Activity [8]: 550 mg/L; Activity [9]: 160 mg/L; Activity [10]: 9.4 mg/g DW; Activity [11]: 47.2 mg/g DW; Activity [12]: 43.2 mg/g DW; Activity [13]: 27 mg/g DW; Activity [14]: 49.8 mg/g DW
